Laboratory results published in ChEMBL document CHEMBL1165881, “Synthesis and cytotoxicity evaluation of (tetrahydro-beta-carboline)-1,3,5-triazine hybrids as anticancer agents” (Eur J Med Chem, 2010).

Experiments:
MIA PaCa-2 = experiment: Cytotoxicity against human MIAPaCa2 cells after 72 hrs by MTT assay; assay type: functional, cell-based
How it was run: (§1)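 Seeded at 5000–10000 cells/well, incubated at 37 °C in CO2 with compounds at a range of concentrations, controls included, in triplicate wells. After 72 h, MTT solution (5 mg/mL) added; absorbance read at 540 nm. % cytotoxicity = 100 × [1 − (X/R1)] versus control absorbance; IC50 by nonlinear regression. Values are means of at least two independent experiments, three determinations each.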

MCF7 = experiment: Cytotoxicity against human MCF7 cells after 72 hrs by MTT assay; assay type: functional, cell-based; how it was run: as §1
K562 = experiment: Cytotoxicity against human K562 cells after 72 hrs by MTT assay; assay type: functional, cell-based; how it was run: as §1
KB = experiment: Cytotoxicity against human KB cells after 72 hrs by MTT assay; assay type: functional, cell-based; how it was run: as §1
SW-620 = experiment: Cytotoxicity against human SW620 cells after 72 hrs by MTT assay; assay type: functional, cell-based; how it was run: as §1
A549 = experiment: Cytotoxicity against human […] cells after 72 hrs by MTT assay; assay type: functional, cell-based; how it was run: as §1
DU-145 = experiment: Cytotoxicity against human DU145 cells after 72 hrs by MTT assay; assay type: functional, cell-based; how it was run: as §1
PA-1 = experiment: Cytotoxicity against human PA1 cells after 72 hrs by MTT assay; assay type: functional, cell-based; how it was run: as §1
[1] = Cytotoxicity against mouse NIH/3T3 cells after 72 hrs by MTT assay; assay type: cell-based, NIH3T3; how it was run: as §1
[2] = Homo sapiens, MCF7, 72 h, read-out: IC50
[3] = Homo sapiens, K562, 72 h, read-out: IC50
[4] = Homo sapiens, SW-620, 72 h, read-out: IC50
[5] = Homo sapiens, A549, 72 h, read-out: IC50
[6] = Homo sapiens, PA-1, 72 h, read-out: IC50
[7] = Mus musculus, NIH3T3, 72 h, read-out: IC50
[8] = Homo sapiens, MIA PaCa-2, 72 h, read-out: IC50
[9] = Homo sapiens, DU-145, 72 h, read-out: IC50

SMILES | IC50 (MIA PaCa-2; mia paca-2) | IC50 (MCF7; [2]) [µM] | IC50 (K562; [3]) [µM] | IC50 (KB; Homo sapiens, KB, 72 h) [µM] | IC50 (SW-620; [4]) [µM] | IC50 (A549; [5]) [µM] | IC50 (DU-145; du-145) | IC50 (PA-1; [6]) [µM] | IC50 [1, 7] [µM] | IC50 (MIA PaCa-2; [8]) [µM] | IC50 (DU-145; [9]) [µM] | IC50 (SW-620; sw-620) | IC50 (PA-1; pa-1) | other results
COC(=O)[C@@H]1Cc2c([nH]c3ccccc23)[C@@H](c2ccc(C(C)C)cc2)N1c1nc(N2CCN(C)CC2)nc(N2CCN(C)CC2)n1 | Not Active | 6.73 | 2.24 | 3.73 | 5.92 | 1.75 | Not Active | 2.89 | 2.63 |  |  |  |  | 
COC(=O)[C@H]1Cc2c([nH]c3ccccc23)[C@@H](c2ccccc2)N1c1nc(N2CCN(C)CC2)nc(N2CCN(C)CC2)n1 |  | 8.28 | 6.45 | 1.83 | 3.24 | 8.62 |  | 1.79 | 11.4 | 5.88 | 7.76 |  |  | 
COC(=O)[C@H]1Cc2c([nH]c3ccccc23)[C@H](c2ccccc2)N1c1nc(N2CCN(C)CC2)nc(N2CCN(C)CC2)n1 |  | 6.21 | 5.34 | 1.98 | 2.84 |  |  | 1.93 | 6 | 6.11 | 2.81 |  |  | 
CCCN1CCN(c2nc(N3CCN(CCC)CC3)nc(N3[C@H](c4ccc(OC)cc4)c4[nH]c5ccccc5c4C[C@H]3C(=O)OC)n2)CC1 |  | 2.07 |  | 3.54 |  | 1.67 |  |  | 2.24 |  | 7.11 | Not Active | Not Active | 
COC(=O)[C@@H]1Cc2c([nH]c3ccccc23)[C@H](c2cc(OC)c(OC)c(OC)c2)N1c1nc(N2CCN(C)CC2)nc(N2CCN(C)CC2)n1 (racemic) |  | 5.96 |  | 17.9 |  |  |  | 5.32 | 6.71 |  | 5.22 |  |  | 
COC(=O)[C@H]1Cc2c([nH]c3ccccc23)[C@H](c2ccc(OC)cc2)N1c1nc(N2CCN(C)CC2)nc(N2CCN(C)CC2)n1 |  | 11 | 6 | 0.99 | 2.15 |  |  | 2.05 | 3.16 | 6.23 | 2.58 |  |  | 
CCCNc1nc(NCCC)nc(N2[C@@H](c3ccc(OC)cc3)c3[nH]c4ccccc4c3C[C@@H]2C(=O)OC)n1 (racemic) | Not Active |  |  | 0.122 |  |  | Not Active |  |  |  |  | Not Active | Not Active | IC50 (MCF7; mcf7): Not Active; IC50 (K562; k562): Not Active; IC50 (A549; a549): Not Active; IC50 ([1]; nih3t3): Not Active
CCCNc1nc(NCCC)nc(N2[C@@H](c3ccc(C)cc3)c3[nH]c4ccccc4c3C[C@@H]2C(=O)OC)n1 (racemic) | Not Active |  |  | 0.665 |  |  | Not Active |  |  |  |  | Not Active | Not Active | IC50 (MCF7; mcf7): Not Active; IC50 (K562; k562): Not Active; IC50 (A549; a549): Not Active; IC50 ([1]; nih3t3): Not Active
COC(=O)[C@@H]1Cc2c([nH]c3ccccc23)[C@H](c2ccc(OC)cc2)N1c1nc(N2CCN(C)CC2)nc(N2CCN(C)CC2)n1 (racemic) |  | 6.06 | 7.13 |  |  |  |  | 2.72 | 2.33 |  | 5.35 |  |  | IC50 (MIA PaCa-2; mia paca-2, read-out: IC50): 7.37 µM; IC50 (KB; kb): 1.46 µM; IC50 (SW-620; sw-620, read-out: IC50): 3.32 µM; IC50 (A549; a549, read-out: IC50): 6.3 µM
CCN1CCN(c2nc(N3CCN(CC)CC3)nc(N3[C@H](c4ccc(OC)cc4)c4[nH]c5ccccc5c4C[C@H]3C(=O)OC)n2)CC1 |  | 1.34 |  | 1.22 |  | 1.61 |  |  | 1.86 |  | 1.67 | Not Active | Not Active | 
